Results as given in ChEMBL document CHEMBL1764953, “Discovery of orally active carboxylic acid derivatives of 2-phenyl-5-trifluoromethyloxazole-4-carboxamide as potent diacylglycerol acyltransferase-1 inhibitors for the potential treatment of obesity and diabetes” (J Med Chem, 2011).
The source made the active and inactive calls. The rule behind the calls is not given here.

Columns and labels:
[1] = tested on: Rattus norvegicus; test: Antiobesity activity in diet-induced obese rat assessed as decrease in food intake at 0.3 mg/kg, po administered once daily for 3 weeks; format: functional; parameters: scale not given: the % may be the effect or the level left
Procedure, shortened: (§1)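 Male DIO rats, 19 weeks old, on high fat diet for 12 weeks, dosed po once daily with Klucel (hydroxypropyl cellulose) suspension for 22 days; 10 rats per group. Body weight followed throughout; daily food intake recorded on days 1–3, 8, 9, 15 and 16, values averaged per group.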

[2] = target: Cytochrome P450 2C9 (Homo sapiens, UniProt P11712); test: Inhibition of CYP2C9; format: ADME
Cytochrome P450 2C9, sequence (P11712 whole entry): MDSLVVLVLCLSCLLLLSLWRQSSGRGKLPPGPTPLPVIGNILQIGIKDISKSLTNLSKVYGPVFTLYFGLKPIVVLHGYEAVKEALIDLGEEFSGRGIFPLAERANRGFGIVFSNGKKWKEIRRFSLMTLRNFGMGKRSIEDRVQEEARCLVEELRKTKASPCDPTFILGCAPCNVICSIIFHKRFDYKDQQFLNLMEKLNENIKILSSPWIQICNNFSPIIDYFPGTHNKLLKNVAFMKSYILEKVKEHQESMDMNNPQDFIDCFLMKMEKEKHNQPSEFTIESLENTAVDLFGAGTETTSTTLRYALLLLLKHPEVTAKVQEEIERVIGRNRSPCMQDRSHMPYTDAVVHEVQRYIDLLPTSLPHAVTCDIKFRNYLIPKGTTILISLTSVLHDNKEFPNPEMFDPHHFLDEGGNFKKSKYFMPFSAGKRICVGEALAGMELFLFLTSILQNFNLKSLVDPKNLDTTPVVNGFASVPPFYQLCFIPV

[3] = tested on: Rattus norvegicus; test: Antiobesity activity in diet-induced obese rat assessed as decrease in food intake at 1 mg/kg, po administered once daily for 3 weeks; format: functional; parameters: scale not given: the % may be the effect or the level left; procedure, shortened: as §1
[4] = Volume of distribution in Hanover Wistar rat at 5 mg/kg, iv; format: ADME, organism-based; parameters: dose 5 mg/kg, route intravenous; conditions: in vivo
[5] = Extrapolated AUC in Beagle dog at 10 mg/kg, po; format: ADME, organism-based, Canis lupus familiaris; parameters: dose 10 mg/kg, route oral; conditions: in vivo
Procedure, shortened: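 Plasma extracted by acetonitrile precipitation and quantified by LC-MS/MS (5.0–5000 ng/mL); noncompartmental PK; bioavailability relative to 5 mg/kg iv; mean of n = 3.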

[6] = target: Cytochrome P450 2D6 (Homo sapiens, UniProt P10635); test: Inhibition of CYP2D6; format: ADME
Cytochrome P450 2D6, sequence (P10635 whole entry): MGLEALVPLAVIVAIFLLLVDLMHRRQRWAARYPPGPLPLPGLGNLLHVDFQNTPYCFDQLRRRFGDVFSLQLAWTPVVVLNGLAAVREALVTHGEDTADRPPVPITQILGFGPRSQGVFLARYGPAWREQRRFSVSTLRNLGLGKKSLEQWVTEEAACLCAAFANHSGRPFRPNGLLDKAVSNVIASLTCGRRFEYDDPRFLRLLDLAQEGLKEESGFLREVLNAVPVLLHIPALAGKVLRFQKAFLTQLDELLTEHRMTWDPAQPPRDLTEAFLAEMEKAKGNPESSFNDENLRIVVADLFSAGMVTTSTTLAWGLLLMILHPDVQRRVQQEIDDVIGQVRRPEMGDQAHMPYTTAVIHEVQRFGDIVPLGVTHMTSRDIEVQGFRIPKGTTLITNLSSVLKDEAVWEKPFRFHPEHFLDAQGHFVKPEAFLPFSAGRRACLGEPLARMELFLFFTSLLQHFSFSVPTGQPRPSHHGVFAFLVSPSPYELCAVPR

[7] = tested on: Rattus norvegicus; test: Antiobesity activity in diet-induced obese rat assessed as reduction in body weight gain at 0.3 mg/kg, po administered once daily for 3 weeks; format: functional; parameters: scale not given: the % may be the effect or the level left; procedure, shortened: as §1
[8] = target: T1, Sterol O-acyltransferase 2 (Homo sapiens, UniProt O75908); test: Inhibition of human ACAT2 expressed in human HepG2 cells after incubated with compound for 15 mins measured after 1 hr using palmitoyl-1-14C-coenzyme A by TLC assay; format: cell-based
T1 sequence (O75908 whole entry): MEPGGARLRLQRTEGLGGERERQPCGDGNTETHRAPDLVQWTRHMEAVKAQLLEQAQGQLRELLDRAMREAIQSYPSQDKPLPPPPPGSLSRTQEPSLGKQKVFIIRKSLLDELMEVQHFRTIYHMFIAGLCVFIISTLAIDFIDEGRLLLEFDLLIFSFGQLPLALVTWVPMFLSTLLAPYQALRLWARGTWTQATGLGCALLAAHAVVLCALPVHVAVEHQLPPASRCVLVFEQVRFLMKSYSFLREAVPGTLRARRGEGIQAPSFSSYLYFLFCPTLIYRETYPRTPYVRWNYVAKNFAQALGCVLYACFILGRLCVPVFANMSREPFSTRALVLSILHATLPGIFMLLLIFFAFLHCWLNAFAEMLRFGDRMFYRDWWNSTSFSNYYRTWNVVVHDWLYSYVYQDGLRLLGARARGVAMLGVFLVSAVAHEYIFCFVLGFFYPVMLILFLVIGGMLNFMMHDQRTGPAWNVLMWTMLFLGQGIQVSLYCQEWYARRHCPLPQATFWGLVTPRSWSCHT
Procedure, shortened: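 HepG2 membranes (mixed ACAT1/ACAT2), 2.6 mg/mL stock, diluted to 0.52 mg/mL in Tris pH 7.5 buffer. Preincubated 15 min on ice with compound (0–600 μM solutions in 20% DMSO), then 2.37 μM [1-14C]palmitoyl-CoA solution added. Product extracted and resolved by TLC with phosphoimager read-out.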

[9] = tested on: Rattus norvegicus; test: Antiobesity activity in diet-induced obese rat assessed as reduction in body weight gain at 3 mg/kg, po qd; format: functional; parameters: scale not given: the % may be the effect or the level left
Procedure, shortened: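 Male DIO rats given 3 mg/kg po once daily for 1 week, with body weight gain followed. At study end, rats were fasted 4 h and challenged with corn oil 5 mL/kg; plasma triglycerides were measured 4 h later and compared with the vehicle group.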

[10] = Extrapolated AUC in Hanover Wistar rat at 10 mg/kg, po; format: ADME, organism-based; parameters: dose 10 mg/kg, route oral; conditions: in vivo
Procedure, shortened: (§2)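 Hanover Wistar rats (n = 3) with jugular/femoral cannulae, oral gavage of a 2 mg/mL suspension in 2% Klucel LF with 0.1% Tween 80; femoral-vein sampling, EDTA plasma, acetonitrile precipitation, LC-MS/MS (5.0–5000 ng/mL), noncompartmental analysis; F relative to 5 mg/kg iv; mean of n = 3.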

[11] = Permeability across human Caco2 cells; format: ADME, cell-based; conditions: Caco-2, read-out: permeability
[12] = tested on: Rattus norvegicus; test: Antidiabetic activity in diet-induced obese Sprague-Dawley rat assessed as effect on insulin level at 1 mg/kg, po administered once daily for 3 weeks measured after 30 mins by OGTT; format: functional, organism-based; parameters: dose 1 mg/kg
Procedure, shortened: (§3)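 DIO rats (n = 10/group) on high fat diet, dosed po once daily in Klucel suspension for 3 weeks. On day 21 an oral glucose challenge of 2 g/kg was given, and plasma insulin was measured at the 30 min time point.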

[13] = tested on: Rattus norvegicus; test: Antiobesity activity in diet-induced obese rat assessed as reduction in body weight gain at 1 mg/kg, po administered once daily for 3 weeks; format: functional; parameters: scale not given: the % may be the effect or the level left; procedure, shortened: as §1
[14] = Cmax in Hanover Wistar rat at 10 mg/kg, po by LC-MS/MS; format: ADME, organism-based; parameters: dose 10 mg/kg, route oral; conditions: in vivo; procedure, shortened: as §2
[15] = target: hERG (Homo sapiens, UniProt Q12809); test: Inhibition of human ERG-mediated current expressed in CHO cells by patch clamp method; format: cell-based; conditions: CHO cells expressing human ERG
hERG, sequence (Q12809 whole entry): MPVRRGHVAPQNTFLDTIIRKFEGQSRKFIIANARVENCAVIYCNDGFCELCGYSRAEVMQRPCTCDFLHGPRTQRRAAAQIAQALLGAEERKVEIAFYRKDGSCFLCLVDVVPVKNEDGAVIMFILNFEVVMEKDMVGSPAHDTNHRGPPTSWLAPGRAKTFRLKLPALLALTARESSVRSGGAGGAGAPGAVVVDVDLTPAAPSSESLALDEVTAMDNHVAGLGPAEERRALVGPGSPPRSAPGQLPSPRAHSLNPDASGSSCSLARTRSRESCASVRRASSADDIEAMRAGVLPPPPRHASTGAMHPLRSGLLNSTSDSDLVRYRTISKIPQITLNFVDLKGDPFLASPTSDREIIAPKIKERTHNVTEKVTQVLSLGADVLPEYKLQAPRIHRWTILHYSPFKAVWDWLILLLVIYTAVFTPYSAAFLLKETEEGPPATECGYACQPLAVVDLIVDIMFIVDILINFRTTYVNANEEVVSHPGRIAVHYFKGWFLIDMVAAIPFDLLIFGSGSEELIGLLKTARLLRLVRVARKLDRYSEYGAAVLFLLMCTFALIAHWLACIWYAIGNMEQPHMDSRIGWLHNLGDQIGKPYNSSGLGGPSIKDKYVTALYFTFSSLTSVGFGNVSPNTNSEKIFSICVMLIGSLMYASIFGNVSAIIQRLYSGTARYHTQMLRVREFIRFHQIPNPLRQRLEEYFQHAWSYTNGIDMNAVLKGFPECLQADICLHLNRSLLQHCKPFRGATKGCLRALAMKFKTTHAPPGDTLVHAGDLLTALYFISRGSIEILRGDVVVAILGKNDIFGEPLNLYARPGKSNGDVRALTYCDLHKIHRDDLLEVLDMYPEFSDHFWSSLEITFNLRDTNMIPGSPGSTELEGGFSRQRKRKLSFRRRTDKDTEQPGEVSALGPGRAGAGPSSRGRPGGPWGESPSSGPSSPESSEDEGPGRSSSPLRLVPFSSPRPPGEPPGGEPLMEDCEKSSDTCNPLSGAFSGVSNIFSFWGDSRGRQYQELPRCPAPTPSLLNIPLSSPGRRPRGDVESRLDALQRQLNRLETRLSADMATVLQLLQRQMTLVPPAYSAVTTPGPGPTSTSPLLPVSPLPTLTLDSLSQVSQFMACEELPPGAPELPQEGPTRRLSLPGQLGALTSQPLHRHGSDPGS
Procedure, shortened: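 hERG-transfected CHO cells on automated whole-cell patch clamp at a holding potential of −80 mV; 1 s depolarizing pulse at 0.1 Hz; tail current measured at −40 mV. Sequence: 0.3% DMSO vehicle, three ascending log-interval concentrations up to 30 μM or the solubility limit, then 1 μM E-4031. At least 3 cells per compound; data normalized to vehicle and fitted with the Hill equation.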

[16] = target: T2, Diacylglycerol O-acyltransferase 1 (Homo sapiens, UniProt O75907); test: Inhibition of human DGAT1 expressed in baculovirus infected insect cells after 1 hr using palmitoyl-1-14C-coenzyme A by phospholipid flashplate assay
T2 sequence (O75907 whole entry): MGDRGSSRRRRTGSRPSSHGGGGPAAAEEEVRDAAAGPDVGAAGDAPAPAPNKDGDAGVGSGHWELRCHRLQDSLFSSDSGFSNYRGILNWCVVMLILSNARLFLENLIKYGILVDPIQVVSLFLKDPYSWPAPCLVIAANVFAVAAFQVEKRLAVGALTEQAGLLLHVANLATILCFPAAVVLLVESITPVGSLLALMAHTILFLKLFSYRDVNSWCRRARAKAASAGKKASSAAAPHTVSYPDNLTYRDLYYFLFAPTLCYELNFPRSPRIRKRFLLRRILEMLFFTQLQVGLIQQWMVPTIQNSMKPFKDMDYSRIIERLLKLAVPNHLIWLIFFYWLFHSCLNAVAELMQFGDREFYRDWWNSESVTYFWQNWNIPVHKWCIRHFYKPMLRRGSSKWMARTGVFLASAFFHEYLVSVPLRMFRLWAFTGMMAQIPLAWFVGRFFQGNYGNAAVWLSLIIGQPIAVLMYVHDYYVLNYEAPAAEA

[17] = tested on: Rattus norvegicus; test: Antidiabetic activity in diet-induced obese Sprague-Dawley rat assessed as effect on insulin level at 0.3 mg/kg, po administered once daily for 3 weeks measured after 30 mins by OGTT; format: functional, organism-based; parameters: dose 0.3 mg/kg; procedure, shortened: as §3
[18] = Volume of distribution in Beagle dog at 5 mg/kg, iv; format: ADME, organism-based, Canis lupus familiaris; parameters: dose 5 mg/kg, route intravenous; conditions: in vivo
[19] = target: Cytochrome P450 2C19 (Homo sapiens, UniProt P33261); test: Inhibition of CYP2C19; format: ADME
Cytochrome P450 2C19, sequence (P33261 whole entry): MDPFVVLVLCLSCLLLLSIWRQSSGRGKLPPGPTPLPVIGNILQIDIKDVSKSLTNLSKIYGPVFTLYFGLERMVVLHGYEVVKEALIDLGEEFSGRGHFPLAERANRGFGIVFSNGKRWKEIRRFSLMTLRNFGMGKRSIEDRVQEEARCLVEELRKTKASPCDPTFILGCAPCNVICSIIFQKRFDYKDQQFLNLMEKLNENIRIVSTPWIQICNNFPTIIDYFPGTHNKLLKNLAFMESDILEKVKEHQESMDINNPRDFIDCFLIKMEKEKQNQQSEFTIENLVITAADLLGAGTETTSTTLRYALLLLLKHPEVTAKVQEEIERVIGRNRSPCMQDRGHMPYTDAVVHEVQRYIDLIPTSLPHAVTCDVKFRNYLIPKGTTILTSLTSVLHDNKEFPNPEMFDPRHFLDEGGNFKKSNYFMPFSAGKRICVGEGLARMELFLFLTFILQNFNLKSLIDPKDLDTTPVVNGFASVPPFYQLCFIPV

IC50 [2]: > 50 µM
Vd [4]: 0.27 L/kg
AUC [5]: 77.9 µM·h
IC50 [6]: > 50 µM
IC50 [8]: 68.4 µM
AUC [10]: 567 µM·h
Papp [11]: 24.5 ×10⁻⁶ cm/s
Cmax [14]: 34.8 µM
IC50 [16]: 0.057 µM
Vd [18]: 0.38 L/kg
IC50 [19]: > 50 µM
Compound: O=C(Nc1ccc(C2CCN(C(=O)[C@H]3CC[C@H](C(=O)O)CC3)CC2)cc1)c1nc(-c2ccccc2)oc1C(F)(F)F
Activity [1]: 17%
Activity [3]: 19%
Activity [7]: 5%
Activity [9]: 4%
Activity [12]: inactive
Activity [13]: 6%
IC20 [15]: 30 µM
Activity [17]: inactive
